# HTRA1 inh: blocks human HTRA1 serine peptidase. Q92743. recombinant HTRA1, FP-rhodamine activity-based probe, fluorescence polarization. inhibition, % at 5.96 µM. hit rate 0.5% among 340,000; in the data active = inhibition above about 36%;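 note: 0% = enzyme with DMSO and 100% = wells lacking enzyme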
# ABHD4 inh: ABHD4 (mouse) inhibition, primary FP screen; Q8VD66; purified mABHD4, FP-Rh probe fluorescence polarization; inhibition, % at 8.92 µM; hit rate 0.54% among 370,000; AID 720543;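 active = inhibition exceeding the mean over every tested compound plus 3 SD, cut at about 30% in these data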;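 note: 0% = plate median of compound wells and 100% = S159A mutant with DMSO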
#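 Material: mouse ABHD4 enzyme, wild type; Benchmarks: S159A mutant high control, sample median low control; Buffer or medium: HEPES pH 7.0, NaCl, Pluronic buffer; Signal: fluorescence polarization; Read-out: percent inhibition of probe binding, normalized to plate controls; Timing: pre-incubation 45 min, probe exposure 60 min, at 25 °C; Dosing: 8.92 µM, single dose.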
# SIAE inh: human SIAE inhibition, primary screen. Q9HAT2. SIAE FP-Rh probe binding, fluorescence polarization. inhibition, % at 9.66 µM. hit rate 0.69% among 370,000. AID 1053197;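 active = inhibition above a cutoff: mean of compounds within the control limits plus 3 SD of those, cut at about 17% in these data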;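 note: 0% = plate median of compound wells and 100% = probe without SIAE protein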
# Target sequence (Q9HAT2 whole entry, looked up): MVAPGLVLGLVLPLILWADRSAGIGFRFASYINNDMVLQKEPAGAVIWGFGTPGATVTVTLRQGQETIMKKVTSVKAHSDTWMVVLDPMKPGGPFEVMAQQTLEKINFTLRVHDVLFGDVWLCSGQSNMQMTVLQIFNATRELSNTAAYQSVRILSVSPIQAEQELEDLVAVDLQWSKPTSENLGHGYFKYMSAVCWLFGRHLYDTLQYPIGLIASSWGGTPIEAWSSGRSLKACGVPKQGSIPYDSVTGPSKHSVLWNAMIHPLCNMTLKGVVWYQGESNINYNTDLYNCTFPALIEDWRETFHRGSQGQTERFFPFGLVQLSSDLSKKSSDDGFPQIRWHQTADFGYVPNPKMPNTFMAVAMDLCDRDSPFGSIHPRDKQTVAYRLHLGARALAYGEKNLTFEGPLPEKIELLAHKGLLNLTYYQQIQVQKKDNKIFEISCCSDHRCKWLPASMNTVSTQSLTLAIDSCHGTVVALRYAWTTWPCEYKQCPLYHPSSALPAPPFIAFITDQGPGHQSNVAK
# TCR CD3 inh: inhibitors of human TCR-CD3 interaction | TAMRA-labeled TCR probe fluorescence, biochemical | inhibition, % at 9.4 µM | hit rate 0.37% among 360,000 | AID 651800;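 note: recombinant mutant TCR 2C K166C tagged with TAMRA read by polarization; 0% = receptor in buffer alone and 100% = receptor with positive control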
# PRMT1 FP inh: PRMT1 (human) inhibition, primary screen; recombinant PRMT1, activity-based probe fluorescence polarization; inhibition, % at 2.79 µM; hit rate 1.3% among 370,000; AID 652257; Q99873;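 active = inhibition above about 21% made by adding two undisclosed values, limit read from the data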
# BSA TAMRA ctr: counter-screen for TCR-CD3 interaction inhibitors: BSA probe | shares compounds with TCR CD3 inh | inhibition, % at 9.4 µM | AID 652035 | TAMRA-labeled BSA probe fluorescence counterscreen | hit rate 10% among 1,200; in the data active = inhibition above about 23%;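 note: 0% = buffer low control and 100% = reference high control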
# TCR-CD3 conf: confirmation of human TCR-CD3 interaction inhibitors; shares compounds with TCR CD3 inh; TAMRA-labeled TCR probe fluorescence binding assay; inhibition, % at 9.4 µM; hit rate 48% among 1,200
# PRMT1 inh conf: PRMT1 (human) inhibition, FP confirmation. inhibition, % at 2.79 µM. shares compounds with PRMT1 FP inh. hit rate 42% among 3,300. recombinant His-PRMT1, activity-based probe fluorescence polarization;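 active = mean inhibition across replicates above the hit cutoff derived for the earlier primary screen, cut at about 22% in these data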
# mABHD4 conf: confirmation of mouse ABHD4 inhibitors. shares compounds with ABHD4 inh. inhibition, % at 8.92 µM. purified mABHD4, FP-Rh probe fluorescence polarization. hit rate 55% among 1,800;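 active = mean inhibition across replicates above the hit cutoff set in the primary screen, cut at about 30% in these data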;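 note: 0% = wild-type ABHD4 with DMSO and 100% = catalytically dead S159A mutant with DMSO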
# SIAE inh conf: human SIAE inhibition, confirmation; shares compounds with SIAE inh; SIAE FP-Rh activity-based probe, fluorescence polarization; inhibition, % at 9.66 µM; hit rate 13% among 2,300;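 active = mean inhibition of the replicates above the hit cutoff set in the primary screen, cut at about 17% in these data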;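 note: 0% = SIAE with DMSO and probe and 100% = probe without SIAE; inhibitors lower polarization as more probe stays unbound to SIAE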
# * hit, by the source's call; nt = not tested or not shown; ! = not confirmed by another sample. Shown are actives, neighbours in structure and some others; about 2.5% of the full set was active somewhere. Cut-off read from the data, not from the text of the source, unless noted: active = inhibition above about 19%; inactive = the rest.
SMILES,HTRA1 inh,ABHD4 inh,SIAE inh,TCR CD3 inh,PRMT1 FP inh,BSA TAMRA ctr,TCR-CD3 conf,mABHD4 conf,SIAE inh conf,others
C[C@H](O)[C@@H]1CN2CCc3c([nH]c4c(-c5ccccc5)cccc34)[C@@H]2C[C@@H]1N(C)C(=O)NC1CCCCC1,nt,-2,-4,3,-3,nt,nt,nt,nt,
C[n+]1cc2c3c(ccc2c2ccc4cc5c(cc4c21)OCO5)OCO3,nt,68*,19*,20*,61*,19,24*,71*,nt,PRMT1 inh conf=85*
CC(C)=CCc1cc([C@@H]2CC(=O)c3ccc(O)c(CC=C(C)C)c3O2)ccc1O,-42,-54,-24,10,1,nt,nt,nt,nt,
Nc1ccc(N=Nc2ccccc2O)c(N)c1,nt,39*,8,21*,9,-11,8,40*,nt,
Cc1ccc(NC(=O)c2ccc([N+](=O)[O-])o2)c(C)c1,1,1,-2,-1,-5,nt,nt,nt,nt,
Cc1cc(C)n(C(=O)CCCn2cc([N+](=O)[O-])cn2)n1,2,2,-1,3,-5,nt,nt,nt,nt,
COC(=O)C1=C(C)N(C)C(=O)NC1c1cc2c(cc1[N+](=O)[O-])OCO2 (stereo not given),21,9,5,16,10,nt,nt,nt,nt,
CCOC(=O)c1c(-c2ccc(C)o2)csc1NC(=O)COC(=O)c1cccs1,-32,-8,-4,8,2,nt,nt,nt,nt,
N#CCC(=O)c1sccc1-n1cccc1,11,13,7,-5,18,nt,nt,nt,nt,
CC(C)[C@H](NC(=O)[C@@H]1CCCN1)C(=O)N1CCC2CCN(S(=O)(=O)c3ccccc3)CC21 (stereo not given in full),nt,4,0,nt,2,nt,nt,nt,nt,
CC(=O)c1ccc2c(c1)C1C=CCC1C(c1cc3c(cc1Br)OCO3)N2 (stereo not given),-28,-5,-3,-3,-1,nt,nt,nt,nt,
Cc1ccc2nc(SCC(=O)c3cc(C)n(C)c3C)[nH]c2c1,-6,0,10,-1,7,nt,nt,nt,nt,
O=C1NC(=S)NC1=Cc1ccco1,14,33*,-5,24*,64*,4,21*,6,nt,PRMT1 inh conf=13
O=C1CCCC/C1=C\Nc1ccc(O)cc1,17,54*,22*,42*,26*,-5,1,13,4,
O=c1nc2sc3ccccc3n2c(=O)n1-c1cccc(Cl)c1,-6,nt,nt,nt,nt,nt,nt,nt,nt,
COCc1cc(=O)n2[nH]c(-c3ccco3)cc2n1,6,7,-7,-4,3,nt,nt,nt,nt,
COc1cc(C=NNC(=O)Cn2nc(C)cc2C)ccc1OC(=O)C1CC1,25,20,20*,30*,-75,1,4,nt,0,
Cc1cc(NC(=O)Cc2c(C)[nH]c3ccccc23)ccc1Oc1cccnc1,nt,5,0,-4,7,nt,nt,nt,nt,
C[c-]1[c-](C)[c-](C)[c-](C)[c-]1C.[Fe].c1cc2nccc(N3CCCC3)[c-]2c1 (stereo not given),14,33*!,8,49*,26*,2,19*!,30*,nt,PRMT1 inh conf=8
CC(=O)Nc1ccc(S(=O)(=O)NCc2ccc3c(c2)cc(C)n3C)cc1,27,46*,15,54*,14,-1,1,-13,nt,
Nc1cccc2cc(S(=O)(=O)O)ccc12,14,64*,20*,27*,34*,14,15,nt,2,PRMT1 inh conf=17
CN1C(=O)C(C(=O)Nc2ccccc2F)c2ccccc21 (stereo not given),-1,6,1,19*,-3,-2,1,nt,nt,
O=C(O)C1CSC(c2ccco2)N1 (stereo not given),11,15,7,21*,27*,-3,17,nt,nt,PRMT1 inh conf=32*
CC(=O)Nc1sc2c(c1-c1nc3ccccc3s1)CCCN(C(C)C)C2,nt,-14,-6,nt,0,nt,nt,nt,nt,
